Only some compounds are listed: those with a hit (about 2.3% of all), similar ones and a draw of the others.
TRPC6 inhibitor = mouse TRPC6 channel inhibitors, primary screen, cell-based, HEK293, membrane potential dye; ACh-evoked depolarization; hits give low values; Short transient receptor potential channel 6 (Mus musculus), Q61143; 1.1% of 310,000 active; B-score at 10 µM;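 active means B-score under library mean minus 3 SD, initial fluorescence not abnormally high, positive integrated signal ratio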;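 further: B-score derived from integrated fluorescence ratio over the kinetic read; more negative B-score means stronger inhibition of depolarization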
TRPC4 agonist = activators of mouse TRPC4 channel, primary screen, Fluo4 calcium, HEK293 TRPC4beta/mu-opioid cells; Short transient receptor potential channel 4 (Mus musculus), Q9QUQ5; Fluo4 calcium fluorescence; hits give high values; B-score at 10 µM; 0.49% of 310,000 active; AID 2237, 2010;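 active means B-score above 5 SD of library B-scores, and initial fluorescence ratio not above library mean plus 5 SD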;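 further: positive B-score marks a calcium rise read as TRPC4 activation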
Target sequence (Q9QUQ5 whole entry, looked up): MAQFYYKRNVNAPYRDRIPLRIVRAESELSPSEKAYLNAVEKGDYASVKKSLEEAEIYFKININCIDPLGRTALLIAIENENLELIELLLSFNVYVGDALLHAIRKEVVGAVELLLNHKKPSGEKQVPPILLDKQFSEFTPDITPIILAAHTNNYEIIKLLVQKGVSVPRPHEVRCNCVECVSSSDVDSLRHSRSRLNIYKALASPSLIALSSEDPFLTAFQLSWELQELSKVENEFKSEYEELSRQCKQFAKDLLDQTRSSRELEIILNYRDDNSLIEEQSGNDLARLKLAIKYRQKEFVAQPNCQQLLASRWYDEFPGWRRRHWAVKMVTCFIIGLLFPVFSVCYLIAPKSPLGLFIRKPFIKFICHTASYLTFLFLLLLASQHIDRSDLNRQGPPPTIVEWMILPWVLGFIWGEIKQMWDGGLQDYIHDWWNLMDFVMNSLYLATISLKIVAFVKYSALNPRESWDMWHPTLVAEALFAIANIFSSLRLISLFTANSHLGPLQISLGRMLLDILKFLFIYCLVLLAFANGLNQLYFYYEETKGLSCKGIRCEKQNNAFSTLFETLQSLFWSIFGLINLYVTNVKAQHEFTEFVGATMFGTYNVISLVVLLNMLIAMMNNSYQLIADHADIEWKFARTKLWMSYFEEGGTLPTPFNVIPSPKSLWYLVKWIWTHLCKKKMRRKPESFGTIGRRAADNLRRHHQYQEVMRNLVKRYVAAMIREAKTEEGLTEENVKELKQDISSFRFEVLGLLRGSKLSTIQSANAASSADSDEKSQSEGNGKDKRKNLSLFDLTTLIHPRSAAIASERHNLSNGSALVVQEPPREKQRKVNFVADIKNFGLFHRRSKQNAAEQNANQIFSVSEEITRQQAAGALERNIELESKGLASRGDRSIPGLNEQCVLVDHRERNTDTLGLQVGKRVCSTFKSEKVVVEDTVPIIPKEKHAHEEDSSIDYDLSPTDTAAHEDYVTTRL
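Assay system – TRPC4beta and mu-opioid receptor HEK293 stable cells · Measured by – Fluo4 fluorescence, kinetic · Schedule – dye loading 45 min room temperature, 110 s kinetic read · Read-out – B-scored integrated calcium fluorescence ratio · Controls – buffer and maximal DAMGO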
TRPC6 activator = mouse TRPC6 channel activators, primary screen, cell-based, HEK293, membrane potential dye; HEK293-TRPC6 membrane potential dye fluorescence; hits give high values; 0.13% of 310,000 active; Short transient receptor potential channel 6 (Mus musculus), Q61143; B-score at 10 µM;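 active means B-score of the integrated fluorescence ratio above library mean plus 3 SD, and starting fluorescence ratio within library mean plus 5 SD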;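 further: higher score means more depolarization so channel activation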
TRPC4 PAM = positive allosteric modulators of TRPC4, primary screen, cell-based, mouse TRPC4beta, HEK293 mu-opioid, Fluo-4 calcium | Short transient receptor potential channel 4 (Mus musculus), Q9QUQ5 | DAMGO EC20, Fluo-4 Ca2+ flux; hits give high values | B-score at 10 µM | 0.42% of 310,000 active | AID 2227, 2009;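 active means B-score of calcium response area above 5 SD of library B-scores, with initial fluorescence ratio within 5 SD of library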;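 further: B-score of integrated fluorescence ratio over time as area under calcium response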
TRPC4 block = inhibitors of mouse TRPC4 channel, primary screen, Fluo4 calcium, HEK293 TRPC4beta/mu-opioid cells. Short transient receptor potential channel 4 (Mus musculus), Q9QUQ5. DAMGO-evoked Fluo4 calcium flux; hits give low values. B-score at 10 µM. 0.39% of 300,000 active. AID 2247, 2010;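 active means B-score over 3 SD under the library average, no early fluorescence shift, positive overall ratio signal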
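Test system – stable TRPC4beta/mu-opioid receptor HEK293 cells · Probe or stimulus – DAMGO, a submaximal dose followed by a maximal one · Dosing – one concentration per compound · Signal – Fluo4 calcium fluorescence by kinetic imaging, 5 s 1 Hz baseline · Evaluation – per-well B score of integrated baseline-normalized Fluo4 ratio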
* hit, by the source's call; i = inactive.

SMILES	TRPC6 inhibitor	TRPC4 agonist	TRPC6 activator	TRPC4 PAM	TRPC4 block
CN(C)CCNC(=O)c1cc(Sc2ccc(F)cc2)nc2ccccc12	i	i	i	31*	i
Nc1n[nH]c(-c2ccc([N+](=O)[O-])cc2[N+](=O)[O-])n1	i	i	i	i	i
CN(C)C(CNC(=O)C1CCN(S(=O)(=O)c2cccc(C(F)(F)F)c2)CC1)c1ccccc1 (stereo not drawn)	i	48*	i	i	-8*
CCOC(=O)C(CCCCCOc1ccccc1[N+](=O)[O-])C(=O)OCC	i	i	i	i	-6*
COc1ccc(-n2cc(CNCCCN3CCCC3=O)c(-c3ccccc3Cl)n2)cc1	i	i	i	i	i
O=C(Nc1ccccc1Oc1cccnc1)C1CCCN(C/C=C/c2ccc(F)cc2)C1 (stereo not drawn)	i	i	i	i	i
O=[N+]([O-])c1ccc(N2CCN(CCOc3nonc3-c3ccccc3)CC2)c(Cl)c1	i	i	i	17*	i
O=c1ccc(OCCOc2ccccc2)nn1-c1ccccc1	i	i	i	17*	i
CN(C)S(=O)(=O)c1ccc(Cl)c(C(=O)NC2CCN(Cc3ccccc3)C2)c1 (stereo not drawn)	i	i	i	19*	i
O=C(O)CCC(=O)Nc1cc(C(F)(F)F)cc(C(F)(F)F)c1	i	i	i	i	i
O=C(CCCl)Nc1cc(SCCO)cc([N+](=O)[O-])c1	i	i	i	i	i
Cc1cccc(C)c1NC(=O)CNC(=O)CNC(=O)c1ccc2c(c1)OCO2	i	i	i	i	i
COc1ccc(S(=O)(=O)Nc2cccc(N(C)S(C)(=O)=O)c2)cc1Br	i	i	i	i	i
Cc1ccc(OCCC(=O)OCC(=O)NC2CCS(=O)(=O)C2)cc1 (stereo not drawn)	i	i	i	i	i
O=C(N/N=C/c1cccc(OC(=O)c2cccc(Br)c2)c1)c1ccncc1	i	i	i	i	i
Clc1ccc(OCCCc2nc(-c3ccncc3)no2)c(Cl)c1	i	i	i	i	-9*
O=C(NC1CCN(Cc2ccccc2)CC1)C1CCCN(S(=O)(=O)c2cccc3nonc23)C1 (stereo not drawn)	i	i	i	10*	i
CCN1CCN(C(=S)Nc2ccsc2C(=O)OC)CC1	i	57*	i	i	i
O=C(O)CCC1c2cc3c4cc2OC2Oc5cc6c(cc51)C(CCC(=O)O)c1cc5c7cc1OC(O6)c1cc6cc(c1)Oc1cc(cc(C(=O)O)c1)Oc1cc8cc(c1)C(Oc1cc(c(cc1C5CCC(=O)O)C3CCC(=O)O)OC(O4)c1cc(cc(c1)Oc1cc(cc(C(=O)O)c1)O8)Oc1cc(cc(C(=O)O)c1)Oc1cc(cc2c1)Oc1cc(cc(C(=O)O)c1)O6)O7 (stereo not drawn)	i	43*	186*	i	i
N=c1ccn(Cc2ccc(Cl)c(Cl)c2)cc1	i	61*	i	i	i
Cc1ccc(SCc2cc(=O)n3ccsc3n2)c(C)c1	i	i	i	i	i
Cc1cc(-c2nnc(SCC(=O)Nc3ccccc3C(F)(F)F)o2)c(C)n1-c1ccccc1	i	i	i	i	i
Cc1ccc(N/C(N)=N/c2nc3c(c(=O)[nH]2)CCCC3)c(C)c1	i	i	i	i	i
O=C(NCCNC1CCC(c2ccccc2)CC1)c1cccs1 (stereo not drawn)	i	158*	i	i	i
Cc1cc(NC(=O)c2cccnc2)ccc1Br	i	i	i	i	i
SMILES	TRPC6 inhibitor	TRPC4 agonist	TRPC6 activator	TRPC4 PAM	TRPC4 block
Cc1ccc(S(=O)(=O)Nc2ccccc2C(=O)Nc2nc(-c3ccc(F)cc3)cs2)cc1	i	i	i	i	i
CCc1cc(OCCN2C(=O)NC(C)(C)C2=O)ccc1Cl	i	i	i	14*	i
CCOC(=O)c1cnc2ccc(Br)cc2c1NCCO	i	i	i	i	i
CCOc1ccc(CN(C)CC(=O)NNC(=O)c2ccc(Cl)cc2)cc1OC	i	i	i	17*	i
O=C(CN1CCN(S(=O)(=O)c2cc(Cl)ccc2Cl)CC1)Nc1ccc2c(c1)OCCO2	-5.6*	57*	i	i	i
COc1ccccc1N1C(=O)c2ccc(C(=O)Nc3ccc(C(=O)O)cc3)cc2C1=O	i	i	i	i	i
CCCCN(CC)CCCNC(=O)c1cc2c(-c3ccc(OC)c(OC)c3)nn(C)c2s1	i	82*	i	i	i
CCOC(=O)c1cnc2c(C)cccc2c1NCc1ccco1	i	i	i	i	i
O=C(O)c1cccc(S(=O)(=O)N2CCN(C(c3ccccc3)c3ccccc3)CC2)c1	i	i	i	i	-9*
CC(C)CN(C(=O)C1CC1)c1c(N)n(Cc2ccccc2)c(=O)[nH]c1=O	i	i	i	31*	i
O=C(COc1cccc(Cl)c1)NNC(=S)Nc1ccccc1	i	i	i	i	i
Cn1cc(/C=C(\NC(=O)c2ccccc2)C(=O)N2CCOCC2)c2ccccc21	i	i	i	i	i
Cc1nn(-c2ccccc2)c(Cl)c1CN(C(=O)CCl)c1ccc(Cl)cc1	i	i	i	i	-7*
CCOc1ccc(/C=N/n2c(SC)nnc2-c2ccccc2)cc1OCC	i	i	i	i	i
O=C(NC(C(=O)N/N=C/c1ccncc1)c1n[nH]c(=O)c2ccccc12)c1ccccc1 (stereo not drawn)	i	i	i	i	i
CC(C)(C)c1ccccc1NC(=O)NC1CCN(Cc2c(F)cccc2Cl)CC1	i	116*	i	i	i
CCOC(=O)c1cc(C)[nH]c(=O)c1C#N	i	i	i	10*	i
COc1cccc(C(=O)Nc2ccc(C(F)(F)F)n(C)c2=O)c1	i	i	i	i	i
CCOc1ccccc1OC(=O)CN1C(=O)c2ccccc2C1=O	i	i	i	i	i
O=C1NC(c2ccccc2)=C(c2nc3ccccc3s2)C(c2ccccc2)N1 (stereo not drawn)	i	i	i	19*	i
COCCN(C(=O)CSc1nc2ccc(Cl)cc2[nH]1)c1c(N)n(Cc2ccccc2)c(=O)[nH]c1=O	i	i	i	i	-5*
Cc1ncc(CN2CCC(CO)(CCc3ccccc3)CC2)s1	i	73*	i	i	i
